Measurements taken from ChEMBL document CHEMBL1153279, “Antioxidant and antiradical activities of resorcinarene tetranitroxides” (Bioorg Med Chem Lett, 2009).

Columns and labels:
[1] = test system: Radical scavenging activity; test: Antioxidant activity assessed as [drug]/[DPPH]causing 50% DPPH radical scavenging activity after 5 mins; type: functional
Summary of the method: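 DPPH reacted with scavenger at 25 °C in 1.5 mL EtOH plus 0.5 mL 0.2 M acetate buffer (pH 5.5). DPPH started at 50–100 µM and test scavengers at 0.5–25 µM. Percent DPPH scavenging was read after 5 min and plotted against the [scavenger]/[DPPH] ratio. ECR50 is the ratio giving 50% scavenging.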

[2] = Antiradical activity against 2,2'-azobis-amidinopropane-induced linoleic acid peroxidation assessed as ratio of total oxyradical scavenging capacity to Trolox C; type: physicochemical
Summary of the method: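 Linoleic acid (0.63 mM) was autoxidized by 1 mM ABAP in 0.05 M phosphate buffer (pH 7.4) with 0.02% Lubrol, in air at 37 °C. Conjugated-diene formation was followed at 234 nm. Inhibitor was added once autoxidation ran at constant rate. Efficiency is expressed relative to Trolox C, with stoichiometric factors taken from lag-time ratios and Trolox n set at 2.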

Row | Compound | Activity [1] | Ratio [2]
1 | Oc1cccc(O)c1 [RESORCINOL] | 0.29 | 1.7
2 | CC1(C)CC(O)CC(C)(C)N1[O] [TEMPOL] | 64 | 0.4
